Measurements: ChEMBL document CHEMBL1132562, “Ajoene is an inhibitor and subversive substrate of human glutathione reductase and Trypanosoma cruzi trypanothione reductase: crystallographic, kinetic, and spectroscopic studies” (J Med Chem, 1999)

Columns and labels:
[1] = substrate: C=CCSS/C=C/C[S+]([O-])CC=C; test: Kcat value determined against Trypanothione reductase (TR) by oxidation of NADPH; details: Trypanosoma cruzi
Summary of the method: (§1)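 T. cruzi trypanothione reductase, recombinant, with NADPH and ajoene as substrate in TR assay buffer (40 mM Hepes, 1 mM EDTA, pH 7.5) at 25 °C. NADPH oxidation followed as absorbance decrease at 340 nm. Controls held only NADPH and enzyme, giving the intrinsic oxidase activity.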

[2] = substrate: C=CCSS/C=C\C[S+]([O-])CC=C; test: Km value determined against Trypanothione reductase (TR) by oxidation of NADPH; details: Trypanosoma cruzi
[3] = substrate: C=CCSS/C=C/C[S+]([O-])CC=C; test: (§2) Km value determined against Trypanothione reductase (TR); details: Trypanosoma cruzi; summary of the method: as §1
[4] = substrate: C=CCSS/C=C\C[S+]([O-])CC=C; test: as §2; details: Trypanosoma cruzi; summary of the method: as §1
[5] = substrate: C=CCSS/C=C/C[S+]([O-])CC=C; test: (§3) Km value determined against human Glutathione reductase (GR) by oxidation of NADPH
Summary of the method: (§4)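 Recombinant human glutathione reductase in GR assay buffer (phosphate, 200 mM KCl, 1 mM EDTA, pH 6.9) at 25 °C with 150 μM NADPH and ajoene or DATS as substrate. NADPH consumption read at 340 nm. Where GSH is present, it is added to the mixture. Controls held NADPH and enzyme only (intrinsic oxidase activity).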

[6] = substrate: C=CCSS/C=C\C[S+]([O-])CC=C; test: as §3; summary of the method: as §4
[7] = substrate: C=CCSSSCC=C; test: as §3; summary of the method: as §4

Protein	Km [1] [µM]	Km [2] [µM]	Km [3] [µM]	Km [4] [µM]	Km [5] [µM]	Km [6] [µM]	Km [7] [µM]
Trypanothione reductase (Trypanosoma cruzi), P28593 (protein) MMSKIFDLVVIGAGSGGLEAAWNAATLYKKRVAVIDVQMVHGPPFFSALGGTCVNVGCVPKKLMVTGAQYMEHLRESAGFGWEFDRTTLRAEWKKLIAVKDEAVLNINKSYEEMFRDTEGLEFFLGWGSLESKNVVNVRESADPASAVKERLETENILLASGSWPHMPNIPGIEHCISSNEAFYLPEPPRRVLTVGGGFISVEFAGIFNAYKPKDGQVTLCYRGEMILRGFDHTLREELTKQLTANGIQILTKENPAKVELNADGSKSVTFESGKKMDFDLVMMAIGRSPRTKDLQLQNAGVMIKNGGVQVDEYSRTNVSNIYAIGDVTNRVMLTPVAINEAAALVDTVFGTNPRKTDHTRVASAVFSIPPIGTCGLIEEVASKRYEVVAVYLSSFTPLMHNISGSKYKTFVAKIITNHSDGTVLGVHLLGDNAPEIIQGVGICLKLNAKISDFYNTIGVHPTSAEELCSMRTPSYYYVKGEKMEKPSEASL	> 2000	> 2000	> 2000	≥ 2000			
Glutathione reductase, mitochondrial (Homo sapiens), P00390 (protein) MALLPRALSAGAGPSWRRAARAFRGFLLLLPEPAALTRALSRAMACRQEPQPQGPPPAAGAVASYDYLVIGGGSGGLASARRAAELGARAAVVESHKLGGTCVNVGCVPKKVMWNTAVHSEFMHDHADYGFPSCEGKFNWRVIKEKRDAYVSRLNAIYQNNLTKSHIEIIRGHAAFTSDPKPTIEVSGKKYTAPHILIATGGMPSTPHESQIPGASLGITSDGFFQLEELPGRSVIVGAGYIAVEMAGILSALGSKTSLMIRHDKVLRSFDSMISTNCTEELENAGVEVLKFSQVKEVKKTLSGLEVSMVTAVPGRLPVMTMIPDVDCLLWAIGRVPNTKDLSLNKLGIQTDDKGHIIVDEFQNTNVKGIYAVGDVCGKALLTPVAIAAGRKLAHRLFEYKEDSKLDYNNIPTVVFSHPPIGTVGLTEDEAIHKYGIENVKTYSTSFTPMYHAVTKRKTKCVMKMVCANKEEKVVGIHMQGLGCDEMLQGFAVAVKMGATKADFDNTVAIHPTSSEELVTLR					800	380	160
